Assay results: article PMC13154657 (Journal of Advanced Research, 2025)

Assays:
human P2Y14 receptor = target: T1, human P2Y14 receptor (Homo sapiens, UniProt Q15391); assay: In vitro P2Y14R antagonistic activity; format: cell-based
T1 sequence (Q15391 1-338): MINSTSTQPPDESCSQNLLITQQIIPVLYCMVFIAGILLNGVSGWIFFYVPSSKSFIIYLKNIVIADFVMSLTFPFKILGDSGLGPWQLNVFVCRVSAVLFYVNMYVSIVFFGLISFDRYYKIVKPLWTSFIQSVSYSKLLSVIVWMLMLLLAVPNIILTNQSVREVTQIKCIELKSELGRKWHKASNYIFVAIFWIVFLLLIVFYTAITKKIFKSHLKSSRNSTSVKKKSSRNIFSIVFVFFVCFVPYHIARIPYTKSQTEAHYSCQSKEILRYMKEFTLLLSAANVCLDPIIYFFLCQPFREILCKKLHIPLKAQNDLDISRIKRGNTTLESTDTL
Procedure, shortened: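 hP2Y14-HEK293 cells (HEK293 stably expressing human P2Y14R) grown in DMEM with 10 % FBS and 1 % penicillin/streptomycin. Seeded at 10,000 cells/well in 384-well plates and preincubated 30 min at 37 °C with test compound or DMSO. Stimulated with UDPG; intracellular cAMP measured by cAMP-Glo luminescence on a plate reader. N = 3.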

[1] = within 60 min; cited from earlier work
[2] = system: DSS-induced experimental colitis; assay: DSS-induced experimental colitis model in mice; format: in vivo; settings: DB07565 rectally daily
Procedure, shortened: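 Male C57BL/6 J mice, 7–8 weeks, randomised by weight into groups of six. Colitis induced with 3 % (w/v) DSS in drinking water for 7 days. Test compound dissolved in DMSO, diluted in PBS to 50 or 100 μM, given rectally at 100 µl/mouse daily. Oral 5-ASA 50 mg/kg daily as reference. Colons fixed in 4 % PFA and paraffin-embedded. 5 μm sections stained with H&E; immunofluorescence for Claudin-1, Occludin and ZO-1 at 4 ℃ overnight, 1 h secondary, DAPI 10 min.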

HT-29 cells = assay: Cell viability assay; format: cell-based; settings: 100 μM, 24 h, CCK-8, N = 5
Procedure, shortened: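 HT-29 cells cultured in DMEM with 10 % FBS and 1 % penicillin/streptomycin at 37 °C, 5 % CO2. Seeded at 10,000 cells/well in 96-well plates and exposed to test compound or DMSO for 24 h at 37 °C. Viability read with CCK-8 per kit instructions; N = 5.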

## O=C(O)CCC(=O)OC[C@@H](NC(=O)C(Cl)Cl)[C@H](O)c1ccc([N+](=O)[O-])cc1 [DB07565, Chloramphenicol succinate]
Human P2Y14 receptor
  IC50: 1.58 nM
[1]
  degradation in intestinal fluid: less than 10%
[2]; C57BL/6 J mice, 3 % DSS 7 days
  histopathological analysis of colon (H&E): mitigated DSS-induced tissue damage and inflammatory cell infiltration in the colon
[2]; colon tissue of DSS-treated mice
  gut barrier function, immunofluorescence of tight junction proteins (Claudin-1, Occludin, ZO-1): markedly enhanced gut barrier function
HT-29 cells
  cytotoxicity (cell viability): low cytotoxicity
